Measured values from ChEMBL document CHEMBL2412961, “CD4 mimics as HIV entry inhibitors: lead optimization studies of the aromatic substituents” (Bioorg Med Chem, 2013).
The source made the active and inactive calls. The calls are words filed in the database; no cut-off is given here.

Tests used:
[1] = test system: Human immunodeficiency virus 1; assay: Antiviral activity against Human immunodeficiency virus 1 R5 primary isolate YTA48P infected in CCR5-expressing human PM1 cells assessed as inhibition of virus-induced cytopathogenicity after 7 days by WST8 assay; assay type: functional, organism-based; conditions: PM1, 168 h
Summary of the method: (§1)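 PM1/CCR5 cells were infected with the HIV-1 R5 primary isolate YTA, or mock-infected for cytotoxicity, and incubated with compound at 37 °C for 7 days. Viability was read by WST-8 (Cell Counting Kit-8). IC50 is the concentration giving 50% protection from virus-induced cytopathogenicity. CC50 is the concentration giving 50% loss of viability in mock-infected cells. Assays were run in duplicate or triplicate.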

[2] = Cytotoxicity against CCR5-expressing human PM1 cells assessed as reduction of cell viability after 7 days by WST8 assay; assay type: cell-based; summary of the method: as §1
PM1 [3] = assay: Induction of conformational change in human immunodeficiency virus 1 JR-FL R5 subtype B gp120 infected in human PM1 cells assessed as increase in binding affinity to monoclonal antibody 4C11 at 100 uM after 15 mins by FACS analysis; assay type: cell-based
Summary of the method: (§2)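 PM1 cells chronically infected with JR-FL (R5, subtype B) were pre-incubated with CD4 mimic for 15 min, with sCD4 at 0.5 µg/mL as reference. They were then incubated with CD4i mAb 4C11 at 4 °C for 15 min, washed with PBS and stained with FITC anti-human IgG. Flow cytometry read the 4C11 mean fluorescence intensity on gated PM1 cells, with anti-CD19 as control antibody. There were at least two independent experiments.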

PM1 [4] = assay: Induction of conformational change in human immunodeficiency virus 1 JR-FL R5 subtype B gp120 infected in human PM1 cells assessed as increase in binding affinity to monoclonal antibody 4C11 at 25 to 100 uM after 15 mins by FACS analysis; assay type: cell-based; summary of the method: as §2

| Compound | IC50 [1] [µM] | CC50 at 168 h [2] [µM] | Activity (PM1 [3]) | Activity (PM1 [4]) |
| --- | --- | --- | --- | --- |
| CC1(C)CC(NC(=O)C(=O)Nc2ccc(Cl)c(Cl)c2)CC(C)(C)N1 | 4.1 | 36 | Active | – |
| O=C(Nc1ccc(Cl)cc1)C(=O)NC1CC2(CCCCC2)NC2(CCCCC2)C1 (stereo not given) | 0.43 | – | – | – |
| Cc1cc(NC(=O)C(=O)NC2CC(C)(C)NC(C)(C)C2)ccc1Cl | 3.3 | 38 | Active | – |
| Cc1ccc(NC(=O)C(=O)NC2CC3(CCCCC3)NC3(CCCCC3)C2)cc1Cl (stereo not given) | 6.2 | 11 | Active | – |
| Cc1ccc(NC(=O)C(=O)NC2CC(C)(C)NC(C)(C)C2)cc1Br | > 10 | 32 | Active | – |
| CC1(C)CC(NC(=O)C(=O)Nc2ccc(Cl)c(F)c2)CC(C)(C)N1 | 0.32 | 94 | Active | – |
| Cc1cc(NC(=O)C(=O)NC2CC3(CCCCC3)NC3(CCCCC3)C2)ccc1Cl (stereo not given) | 2.6 | 15 | Active | – |
| O=C(Nc1ccc(Cl)c(F)c1)C(=O)NC1CC2(CCCCC2)NC2(CCCCC2)C1 (stereo not given) | 0.23 | 11 | Active | Active |
| O=C(Nc1ccc(Cl)c(Cl)c1)C(=O)NC1CC2(CCCCC2)NC2(CCCCC2)C1 (stereo not given) | 0.62 | 11 | Active | – |
| Cc1ccc(NC(=O)C(=O)NC2CC3(CCCCC3)NC3(CCCCC3)C2)cc1F (stereo not given) | 0.54 | 91 | Active | – |
| Cc1ccc(NC(=O)C(=O)NC2CC(C)(C)NC(C)(C)C2)cc1F | 2.8 | 110 | Active | – |
| Cc1ccc(NC(=O)C(=O)NC2CC3(CCCCC3)NC3(CCCCC3)C2)cc1Br (stereo not given) | 3.2 | 11 | Active | – |
| Cc1ccc(NC(=O)C(=O)NC2CC(C)(C)NC(C)(C)C2)cc1 | 9 | – | – | – |
| Cc1ccc(NC(=O)C(=O)NC2CC(C)(C)NC(C)(C)C2)cc1Cl | 3.2 | 62 | Active | – |
| CC1(C)CC(NC(=O)C(=O)Nc2ccc(Cl)cc2)CC(C)(C)N1 | 0.61 | – | – | – |
